Compounds with a hit are over-represented: about 2% of the library has one in this group of screens.
M5 antag: human M5 muscarinic receptor antagonists, primary screen, CHO cells, Fluo-8 calcium fluorescence; inhibition, % at 3 µM; 0.59% of 360,000 active; CHO-hM5 cells, ACh EC80; AID 624040, 2012; Muscarinic acetylcholine receptor M5 (Homo sapiens), P08912;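 active means inhibition above a per-plate cutoff, the mean of that plate's test compounds plus 3 SD, cut at about 27% in these data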
Target sequence (P08912 whole entry, looked up): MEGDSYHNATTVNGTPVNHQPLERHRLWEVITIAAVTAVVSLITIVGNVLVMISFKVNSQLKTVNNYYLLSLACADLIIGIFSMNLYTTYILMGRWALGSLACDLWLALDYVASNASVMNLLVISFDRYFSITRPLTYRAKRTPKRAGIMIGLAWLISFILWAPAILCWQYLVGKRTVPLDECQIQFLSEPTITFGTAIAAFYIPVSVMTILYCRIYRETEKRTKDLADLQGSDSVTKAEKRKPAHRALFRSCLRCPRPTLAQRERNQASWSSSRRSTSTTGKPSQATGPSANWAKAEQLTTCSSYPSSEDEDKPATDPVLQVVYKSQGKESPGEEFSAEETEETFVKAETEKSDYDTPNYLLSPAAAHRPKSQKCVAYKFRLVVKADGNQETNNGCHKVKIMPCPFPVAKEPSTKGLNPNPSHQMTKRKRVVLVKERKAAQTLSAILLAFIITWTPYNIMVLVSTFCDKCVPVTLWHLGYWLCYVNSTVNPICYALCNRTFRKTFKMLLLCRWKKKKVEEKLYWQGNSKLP
CHRM1 antagonist: human M1 muscarinic receptor antagonists, primary screen, CHO-K1 cells, Fluo-8 calcium fluorescence, 1536-well. CHO-K1 hM1, ACh EC80 antagonist. inhibition, % at 3 µM. 1.3% of 360,000 active. AID 588852, 2011;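 active means percent inhibition above its own plate's cutoff, namely the mean of that plate's compound wells plus 3 SD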;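 further: peak over basal fluorescence ratio during 140 s after agonist addition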
CHRM1 PAM: human M1 muscarinic receptor positive allosteric modulators, primary screen, CHO-K1 cells, Fluo-8 calcium fluorescence, 1536-well. Muscarinic acetylcholine receptor M1 (Homo sapiens), P11229. CHO-K1 hM1, ACh EC20; 0% = ACh EC20, 100% = maximal ACh. activation, % at 3 µM. 0.088% of 360,000 active. AID 588819, 2011; in the data active means activation above about 19%, passing the limit was not always enough
M5 ag: human M5 muscarinic receptor agonists, primary screen, CHO-K1 cells, Fluo-8 calcium fluorescence. Muscarinic acetylcholine receptor M5 (Homo sapiens), P08912. 0.19% of 360,000 active. activation, % at 3 µM. CHO-K1 hM5 cells; 0% DMSO wells, 100% maximal acetylcholine response. AID 624037, 2012;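 active means activation above the run's mean over test compounds plus 3 SD, cut at about 23% in these data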;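 further: signal is peak over basal fluorescence ratio across the kinetic read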
M5 PAM: human M5 muscarinic receptor positive allosteric modulators, primary screen, CHO-K1 cells, Fluo-8 calcium fluorescence. Muscarinic acetylcholine receptor M5 (Homo sapiens), P08912. CHO-K1 hM5, ACh EC20 PAM; 0% = ACh EC20, 100% = ACh EC100. activation, % at 3 µM. 0.3% of 360,000 active. AID 624038, 2012;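 active means activation above the run cutoff, the mean activation of all test compounds plus 3 SD, cut at about 18% in these data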
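Assay system: CHO-K1 hM5 cells. Also added: acetylcholine at EC20 concentration, added after compound. Dosing: 3 µM, single dose. Times: compound preincubation 140 s before EC20 acetylcholine addition. Signal: Fluo-8 calcium fluorescence. Measure: % activation relative to EC20 and EC100 ACh responses. Repeats: singlicate, one well per test compound.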
CHRM1 agonist: human M1 muscarinic receptor agonists, primary screen, Fluo-8 calcium fluorescence, CHO-K1 cells, HTS; 0.33% of 360,000 active; activation, % at 3 µM; AID 588814, 2011; CHO-K1 hM1, agonist mode; 0% DMSO, 100% acetylcholine EC100; Muscarinic acetylcholine receptor M1 (Homo sapiens), P11229;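 active means activation above the run's mean compound activation plus 3 SD, cut at about 16% in these data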;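 further: peak over basal fluorescence ratio within a 140 s kinetic read after compound addition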
Of the large screens only hits and unclear results are named; the others gave an inactive call.

Cc1ccc(S(=O)(=O)N2C[C@H]3C(=O)C[C@@H](c4ccccc4)N(S(=O)(=O)c4ccccc4)[C@H]3C[C@H]2c2ccccc2)cc1	none
COC(=O)c1c(-c2ccc(OC)c(OC)c2)csc1N	M5 PAM 44
CC(=O)N1Cc2cc(C(=O)NCC(F)(F)F)nc(-c3cccc(-c4cccnc4)c3)c2[C@@H]1CCO	none (no result: CHRM1 antagonist, CHRM1 PAM, CHRM1 agonist)
COc1cc(NC(=O)N2CCc3nc(NCc4cccc(Oc5ccccc5)c4)ncc3C2)cc(OC)c1OC	none
Cc1nn(S(=O)(=O)c2cccs2)c(C)c1Sc1ccc([N+](=O)[O-])cc1	CHRM1 antagonist 28
CCN1C(=O)c2ccccc2S(=O)(=O)c2ccc(C(=O)NC(C)C)cc21	none
O=C(COc1ccccc1Cl)Nc1ccc(N2CCCC2)cc1	none
Brc1ccc(CNc2ccc3ncccc3c2)cc1	M5 antag 32, CHRM1 antagonist 36
O=C(NCc1ccccc1)c1ccc(CN2CCOCC2)cc1	none
CCN1C(=O)C(CC(=O)NCCc2ccccc2)N(NC(=O)c2ccc(Br)cc2)C1=S (centres undefined)	none
CCCCc1ccc(S(=O)(=O)NC2CCS(=O)(=O)C2)cc1 (centres undefined)	M5 PAM 21
C=CCN1C(=O)C(=Cc2ccc3c(c2)CCC3)SC1=S	none
CCCCOc1ccc(C(O)C(CN2CCCCC2)c2ccccc2)cc1 (centres undefined)	CHRM1 antagonist 35
Cc1cc(C)nc(NN2C(=O)/C(=C/c3ccccc3)SC2=S)n1	none
CCC1CCCCN1CCCNC(=O)CN1C(=O)CSc2ccc(S(=O)(=O)N3CCC(C)CC3)cc21 (centres undefined)	CHRM1 antagonist 38.7
CCc1ccc(-c2cc(C)no2)cc1S(=O)(=O)NCCCN1CCN(c2ccccc2)CC1	M5 antag 29
COc1ccc(C(CCNCc2ccc(OC(C)C)cc2)C(C)C)cc1 (centres undefined)	CHRM1 antagonist 36
S=C1NC[C@H](Cc2ccccc2)N1CC1CCN(CCCC2CCCC2)CC1	CHRM1 antagonist 38.5
COc1ccc(NC(=O)Cc2cccs2)cc1S(=O)(=O)N1CCCCC1	none
O=C(O)CCCCCN1C(=O)/C(=C/c2cn(-c3ccccc3)nc2-c2cccs2)SC1=S	none
CCOC(=O)C1CCN(C2CCN(Cc3nc(-c4ccccc4)no3)CC2)CC1	none
CCOC(=O)[C@]12CCCC=C1N(Cc1ccco1)C(=O)[C@H](CC(=O)N1CCSCC1)C2	none (no result: CHRM1 antagonist, CHRM1 PAM, CHRM1 agonist)
CCOC(=O)C1CCN(c2ncnc3c(C)csc23)CC1	CHRM1 antagonist 39.8
O=C(CCc1ccccc1)NC(NC(=S)Nc1ccc(Cl)cc1)C(Cl)(Cl)Cl (centres undefined)	CHRM1 antagonist 23
COc1cc(NC(=O)CSc2nnc3ccccn23)cc(OC)c1OC	none
CN1C[C@@H]2C(c3ccc(C(F)(F)F)cc3)C3(c4cccnc4)CC2(C3)[C@H]1c1ccccc1 (some centres undefined)	CHRM1 antagonist 31.5
O=C(C(Cl)Cl)N1CC2CCC(CC2)C1	M5 PAM 18.4
CCOC(=O)c1c(NC=O)sc2c1CCC2	none
CN(Cc1ccccc1)C(=O)CN1CCN(C(c2ccccc2)c2ccccc2)CC1	CHRM1 antagonist 86
CCCc1c(-c2ccc(Cl)cc2)ncn1Cc1cccc(-c2ccccc2)c1	none (no result: CHRM1 antagonist, CHRM1 PAM, CHRM1 agonist)
S=c1nc2c(n[nH]1)c1ccccc1n2CCc1ccccc1	CHRM1 agonist 20.0
CC(C)C[C@H](NC(=O)OC(C)(C)C)C(=O)N1CCC(C(=O)N[C@@H](Cc2c[nH]c3ccccc23)C(=O)O)CC1	none
CCOC(=O)C1(CC2CCCCO2)CCN(Cc2cc3ccccc3[nH]2)CC1 (centres undefined)	M5 antag 34.5, CHRM1 antagonist 28.6, M5 ag 61.6, CHRM1 agonist 62.2
COc1ccc(N2C(=O)C(Cl)=C(Nc3ccc(OC)cc3OC)C2=O)cc1	M5 PAM 19.2
CCCCNC(=O)c1ccc2c(c1)N(CC)C(=O)c1ccccc1S2(=O)=O	CHRM1 antagonist 33.5
Cc1cc(Br)ccc1OCCCCN1CCC(C)CC1	CHRM1 antagonist 53
CCOc1cccc(-c2c(C(=O)N/N=C/c3ccc(Br)cc3)nnn2-c2nonc2N)c1	M5 PAM 18, CHRM1 agonist 19
COc1ccc(C=O)c(OCc2cn(CC(=O)c3ccc(O)cc3)nn2)c1	none
COc1ccccc1NC(=O)CSc1nc2ccccc2c(=O)n1C	none
O=C(c1ccc(Cl)cc1)C(CN1CCCC1)c1ccccc1 (centres undefined)	CHRM1 antagonist 38
CCC1NC(=O)c2cccnc2-n2c1nc1ccc(F)cc1c2=O (centres undefined)	none
O=C(Nc1ccn(CCCN2CCN(c3ccccc3)CC2)c(=O)n1)OCc1ccccc1	none
CCN(CC)CCn1c2c(c(SCC(=O)Nc3ccc(C)c(F)c3)nc1=O)CCCC2	CHRM1 antagonist 50
Cc1cccc(NC(=O)COc2ccc(Br)cc2)n1	M5 PAM 33
Cc1nn(S(=O)(=O)c2ccccc2)c(C)c1Sc1ccc([N+](=O)[O-])cc1	none
CCOC(=O)c1c(N)sn(-c2ccccc2C)c1=S	CHRM1 antagonist 34
CC(=O)Nc1ccc(OCC(=O)NCc2ccccc2)cc1	none
CC(C)NC(=O)C1(C)CCN1C(=O)c1cccn1C (centres undefined)	none
O=S1(=O)CC(N2CC=CC2)CN1Cc1cn(Cc2ccccc2)nn1 (centres undefined)	none (no result: CHRM1 antagonist, CHRM1 PAM, CHRM1 agonist)
CN(C)C1=NC[C@H](Cc2ccccc2)N1CCCC1CCCCC1	CHRM1 antagonist 30.9
Cc1cccc(N2C(=O)N3[C@H](c4ccc(Cl)cc4)[C@@H]4C(=O)N(C5CCCCC5)C(=O)[C@@H]4[C@]3(Cc3ccc(Cl)cc3)C2=O)c1	M5 PAM 19
O=C(NNc1c2ccccc2nc2ccccc12)c1ccccc1O	M5 antag 34.0
